The array DNA melting data of Ke et al. (doi:10.1101/2024.01.08.574731)

Legend:
[1] = folding enthalpy; higher = less favourable; fluorescence melt of hairpins on a sequencing array, two-state fit; settings: sodium 0.088 M
Summary of the method: (§1)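 Cy3 signals were normalised both to pre-quench Cy3 and to control constructs. They came from library hairpins carrying annealed Cy3 and quencher oligos on a sequenced MiSeq flow cell, imaged in 50 mM Na-HEPES pH 8.0, 25 mM NaCl, in 2.5 °C steps up to 60 °C. Bootstrapped two-state fits gave melting temperature and folding enthalpy, and four replicates were combined by inverse variance. Fitted temperatures were then raised by 9.35 °C to match UV melts.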

[2] = melting temperature; fluorescence melt of hairpins on a sequencing array, two-state fit, raised by 9.35 °C to match UV melts; settings: sodium 0.088 M
Summary of the method: as §1

Row | Sequence | folding enthalpy [1] | Tm [2]
1 | GGGAGAGAAATCTCCC ((((((....)))))) | -35 kcal/mol | 56.4 °C
2 | GGGAGAGGAAACTCTCCC (((((((....))))))) | -42.9 kcal/mol | 64.8 °C
3 | GGGAGAGGAAACTTTCCC ((((.((....)).)))) | -27.3 kcal/mol | 42.1 °C
4 | GGGAGCCCGAAAGGGCCC (((..(((....)))))) | -10.7 kcal/mol | 58.8 °C
5 | GGGAGCGAAAGCTACCCC ((((((....)))..))) | -12 kcal/mol | 59.8 °C
6 | GGGAGCGAAAGCTCACCC ((((((....)))..))) | -11.2 kcal/mol | 57.2 °C
7 | GGGAGCGAAAGCTCTCCC ((((((....)))..))) | -11.8 kcal/mol | 52.2 °C
8 | GGGAGCGAAAGCTGACCC ((((((....)))..))) | -16.5 kcal/mol | 45.9 °C
9 | GGGAGCGAAAGCTGCCC ((((((....))).))) | -15.1 kcal/mol | 60.5 °C
10 | GGGAGCGGAAACACCCCC (((.(.(....).).))) | -16 kcal/mol | 28.2 °C
11 | GGGAGCTCGAAAGAGCCC (((..(((....)))))) | -11.2 kcal/mol | 57.2 °C
12 | GGGAGGCGAAAGCCCCC (((.(((....)))))) | -19.2 kcal/mol | 66.3 °C
13 | GGGAGGGCGAAAGCCCCC (((..(((....)))))) | -10.6 kcal/mol | 55.3 °C
14 | GGGAGGGGAAACCCCCCC (((.(((....))).))) | -38.7 kcal/mol | 53.3 °C
15 | GGGAGGGGAAACCCTCTC (.(((((....))))).) | -20.2 kcal/mol | 52.2 °C
16 | GGGAGGGGAAACCTTCCC ((((.((....)).)))) | -25.1 kcal/mol | 50 °C
17 | GGGAGGGGAAACTCTCCC (((((.(....).))))) | -31.4 kcal/mol | 52 °C
18 | GGGAGTCGAAAGACCCC (((.(((....)))))) | -32.7 kcal/mol | 56.7 °C
19 | GGGAGTGGAAACACCCCC (((.(((....))).))) | -19 kcal/mol | 49.2 °C
20 | GGGATACGAAAGTAACCC (((.(((....))).))) | -31.1 kcal/mol | 51.7 °C
21 | GGGATAGCGAAAGCTCCC (((..(((....)))))) | -21.8 kcal/mol | 50.1 °C
22 | GGGATAGGAAACCATCCC (((((.(....).))))) | -30.9 kcal/mol | 43.3 °C
23 | GGGATCCGAAAGGAACCC (((.(((....))).))) | -46.3 kcal/mol | 56.7 °C

Row | Sequence | folding enthalpy [1] | Tm [2]
24 | GGGATCGAAAGATGACCC ((((((....)))..))) | -27.8 kcal/mol | 33.6 °C
25 | GGGATCGAAAGATTACCC ((((((....)))..))) | -17.4 kcal/mol | 32.4 °C
26 | GGGATCGGAAACAATCCC (((((.(....).))))) | -30.9 kcal/mol | 40.6 °C
27 | GGGATGAAAATCCC (((((....))))) | -28.8 kcal/mol | 56.5 °C
28 | GGGATGGGAAACCATTCC ((.((((....)))).)) | -31.1 kcal/mol | 50.2 °C
29 | GGGATGGGAAACCGTCTC (.((.((....)).)).) | -26.1 kcal/mol | 36.6 °C
30 | GGGATGTCGAAAGACCCC (((..(((....)))))) | -18.8 kcal/mol | 44.9 °C
31 | GGGATTGAAAAATCCC ((((((....)))))) | -43.6 kcal/mol | 55.8 °C
32 | GGGATTGCGAAAGCACCC (((..(((....)))))) | -14.5 kcal/mol | 41.2 °C
33 | GGGATTGGAAACAATTCC ((.((((....)))).)) | -34 kcal/mol | 46.5 °C
34 | GGGATTGGAAACGATCCC (((((.(....).))))) | -43.8 kcal/mol | 51.9 °C
35 | GGGATTTCGAAAGAACCC (((..(((....)))))) | -22.6 kcal/mol | 30.3 °C
36 | GGGCAACCGAAAGGTCCC (((..(((....)))))) | -16.3 kcal/mol | 44 °C
37 | GGGCAAGCGAAAGCTCCC (((..(((....)))))) | -19 kcal/mol | 44.6 °C
38 | GGGCAAGGAAACCTGCCC (((((.(....).))))) | -37.7 kcal/mol | 57.5 °C
39 | GGGCAAGGAAACTCGCCC ((((.((....)).)))) | -31.1 kcal/mol | 50.7 °C
40 | GGGCAAGGAAACTTGCTC (.(((((....))))).) | -27.9 kcal/mol | 52.7 °C
41 | GGGCACCGAAAGGTACCC (((.(((....))).))) | -35.1 kcal/mol | 56.7 °C
42 | GGGCACCGAAAGGTTCCC (((.(((....))).))) | -32.4 kcal/mol | 52.5 °C
43 | GGGCACGAAAGTGAACCC ((((((....)))..))) | -16.6 kcal/mol | 51.7 °C
44 | GGGCACGAAAGTGCACCC ((((((....)))..))) | -10.8 kcal/mol | 58.2 °C
45 | GGGCACGAAAGTGGTCCC ((((((....)))..))) | -17.5 kcal/mol | 52.5 °C
46 | GGGCACGAAAGTGTGCCC ((((((....)))..))) | -27.1 kcal/mol | 64.5 °C

Row | Sequence | folding enthalpy [1] | Tm [2]
47 | GGGCACGGAAACACGCCC ((((..(....)..)))) | -30.7 kcal/mol | 46.2 °C
48 | GGGCAGCGAAAGCTCCC (((.(((....)))))) | -20.3 kcal/mol | 57.3 °C
49 | GGGCATCGAAAGATCCCC (((.(((....))).))) | -19.4 kcal/mol | 48.9 °C
50 | GGGCATGGAAACATGCTC (.(((((....))))).) | -30.1 kcal/mol | 55.4 °C
51 | GGGCCAGGAAACTAGCCC ((((.((....)).)))) | -27.3 kcal/mol | 48.6 °C
52 | GGGCCCGAAAGGGATCCC ((((((....)))..))) | -14.9 kcal/mol | 56.6 °C
53 | GGGCCCGGAAACGAGCCC ((((.((....)).)))) | -47.5 kcal/mol | 57.5 °C
54 | GGGCCGCGAAAGCGCCCC (((.(((....))).))) | -12.4 kcal/mol | 68.8 °C
55 | GGGCCGGGAAACTGGCCC (((((.(....).))))) | -31.9 kcal/mol | 68.9 °C
56 | GGGCCTCCGAAAGGACCC (((..(((....)))))) | -21.2 kcal/mol | 50.1 °C
57 | GGGCCTGGAAACAGGCTC (.(((((....))))).) | -15.9 kcal/mol | 61.6 °C
58 | GGGCGAACGAAAGTTCCC (((..(((....)))))) | -15.4 kcal/mol | 45.2 °C
59 | GGGCGACGAAAGTCACCC (((.(((....))).))) | -43.3 kcal/mol | 61.8 °C
60 | GGGCGCACGAAAGTGCCC (((..(((....)))))) | -12.1 kcal/mol | 57 °C
61 | GGGCGCGAAAGCGAGCCC ((((((....)))..))) | -16.7 kcal/mol | 66.2 °C
62 | GGGCGCGAAAGCGATCCC ((((((....)))..))) | -14.3 kcal/mol | 58.5 °C
63 | GGGCGCGAAAGCGCACCC ((((((....)))..))) | -9.21 kcal/mol | 66.3 °C
64 | GGGCGCGAAAGCGGTCCC ((((((....)))..))) | -11.7 kcal/mol | 63.8 °C
65 | GGGCGGTCGAAAGACCCC (((..(((....)))))) | -15.3 kcal/mol | 53.9 °C
66 | GGGCGTCCGAAAGGACCC (((..(((....)))))) | -13.9 kcal/mol | 57.8 °C
67 | GGGCGTGGAAACACACCC (((.(((....))).))) | -40.7 kcal/mol | 51.8 °C
68 | GGGCGTGGAAACATGCCC ((((.((....)).)))) | -42.9 kcal/mol | 63.1 °C
69 | GGGCTACGAAAGTAACCC (((.(((....))).))) | -36.6 kcal/mol | 52 °C

Row | Sequence | folding enthalpy [1] | Tm [2]
70 | GGGCTACGAAAGTACCC (((.(((....)))))) | -34.9 kcal/mol | 49.6 °C
71 | GGGCTAGGAAACTGGTCC ((.(.((....)).).)) | -33.6 kcal/mol | 41 °C
72 | GGGCTCGAAAGAGAGCCC ((((((....)))..))) | -35.3 kcal/mol | 66.2 °C
73 | GGGCTCGAAAGAGCGCCC ((((((....)))..))) | -10.7 kcal/mol | 56.6 °C
74 | GGGCTCGAAAGAGTTCCC ((((((....)))..))) | -21 kcal/mol | 43.5 °C
75 | GGGCTCGGAAACAAGCCC (((((.(....).))))) | -28.1 kcal/mol | 51.4 °C
76 | GGGCTCGGAAACGAACCC (((.(((....))).))) | -46.9 kcal/mol | 51 °C
77 | GGGCTGCGAAAGCATCCC (((.(((....))).))) | -34.5 kcal/mol | 55.2 °C
78 | GGGCTGGCGAAAGCCCCC (((..(((....)))))) | -12.9 kcal/mol | 52.1 °C
79 | GGGCTTTCGAAAGAACCC (((..(((....)))))) | -40 kcal/mol | 35.7 °C
80 | GGGGAACGAAAGTTTCCC (((.(((....))).))) | -36.8 kcal/mol | 61.1 °C
81 | GGGGACCCGAAAGGGCCC (((..(((....)))))) | -16.4 kcal/mol | 62.3 °C
82 | GGGGACGAAAGTCATCCC ((((((....)))..))) | -12.6 kcal/mol | 45.6 °C
83 | GGGGACGAAAGTCCTCCC ((((((....)))..))) | -10.8 kcal/mol | 48.3 °C
84 | GGGGACGAAAGTCGCCC ((((((....))).))) | -13.9 kcal/mol | 64.9 °C
85 | GGGGACGAAAGTCTGCCC ((((((....)))..))) | -14.4 kcal/mol | 44.1 °C
86 | GGGGACGCGAAAGCGCCC (((..(((....)))))) | -12.9 kcal/mol | 60 °C
87 | GGGGATGGAAACGTCTCC ((.((.(....).)).)) | -26 kcal/mol | 36.5 °C
88 | GGGGATTCGAAAGAACCC (((..(((....)))))) | -20.5 kcal/mol | 47.4 °C
89 | GGGGCCGAAAGGCGGCCC ((((((....)))..))) | -15.1 kcal/mol | 68.2 °C
90 | GGGGCCGCGAAAGCGCCC (((..(((....)))))) | -11 kcal/mol | 66 °C
91 | GGGGCCGGAAACAGCCCC (((((.(....).))))) | -41.3 kcal/mol | 57 °C
